# TRPC4 potent: TRPC4 (mouse) allosteric potentiation. HEK293 TRPC4beta/mu-opioid, DAMGO EC20, Fluo-4 Ca2+ flux; hits give high values. B-score at 10 µM. hit rate 0.42% among 310,000;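 active = B-score of calcium response area above 5 SD of library B-scores, with initial fluorescence ratio within 5 SD of library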;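 also: B-score of integrated fluorescence ratio over time as area under calcium response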
# Target sequence (Q9QUQ5 whole entry, looked up): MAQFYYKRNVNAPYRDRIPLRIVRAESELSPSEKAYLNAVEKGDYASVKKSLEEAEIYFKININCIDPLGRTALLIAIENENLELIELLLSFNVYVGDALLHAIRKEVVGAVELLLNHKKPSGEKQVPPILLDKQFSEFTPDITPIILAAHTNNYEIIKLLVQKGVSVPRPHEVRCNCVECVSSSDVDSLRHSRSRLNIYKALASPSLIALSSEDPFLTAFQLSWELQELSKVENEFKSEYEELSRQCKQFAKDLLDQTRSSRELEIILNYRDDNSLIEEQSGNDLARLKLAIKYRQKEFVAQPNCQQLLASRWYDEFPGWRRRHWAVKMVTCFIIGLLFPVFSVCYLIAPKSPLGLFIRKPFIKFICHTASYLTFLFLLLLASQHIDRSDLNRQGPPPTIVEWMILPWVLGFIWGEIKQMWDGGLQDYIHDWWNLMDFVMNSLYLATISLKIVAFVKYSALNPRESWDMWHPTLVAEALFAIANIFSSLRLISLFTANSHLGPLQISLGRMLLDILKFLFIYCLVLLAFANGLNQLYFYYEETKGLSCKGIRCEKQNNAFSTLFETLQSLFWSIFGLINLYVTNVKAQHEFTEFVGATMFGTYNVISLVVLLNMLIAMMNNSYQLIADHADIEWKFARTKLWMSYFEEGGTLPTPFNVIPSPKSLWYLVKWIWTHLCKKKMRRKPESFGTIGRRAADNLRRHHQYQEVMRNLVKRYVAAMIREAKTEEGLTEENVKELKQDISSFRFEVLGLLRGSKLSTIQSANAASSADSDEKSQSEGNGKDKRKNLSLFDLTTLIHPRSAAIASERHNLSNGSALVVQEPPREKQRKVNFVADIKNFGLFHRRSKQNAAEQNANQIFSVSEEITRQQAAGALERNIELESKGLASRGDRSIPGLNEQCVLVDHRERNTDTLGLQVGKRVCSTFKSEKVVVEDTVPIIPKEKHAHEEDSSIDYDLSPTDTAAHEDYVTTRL
# TRPC6 activator: activates the mouse TRPC6 cation channel. AID 2550. hit rate 0.13% among 310,000. B-score at 10 µM. Q61143. HEK293-TRPC6 membrane potential dye fluorescence; hits give high values;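 active = B-score of the integrated fluorescence ratio above library mean plus 3 SD, and starting fluorescence ratio within library mean plus 5 SD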;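 also: higher score means more depolarization so channel activation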
# TRPC4 inh: TRPC4 (mouse) channel inhibition; Q9QUQ5; hit rate 0.39% among 300,000; AID 2247; HEK293 TRPC4beta/mu-opioid, DAMGO-evoked Fluo4 calcium flux; hits give low values; B-score at 10 µM;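 active = B-score over 3 SD under the library average, no early fluorescence shift, positive overall ratio signal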
#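 Assay system – HEK293 line stably carrying TRPC4beta and mu-opioid receptor · Doses – single dose · Detection – Fluo4 calcium-dye fluorescence, kinetic read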
# TRPC4 agonist: opens the mouse TRPC4 cation channel; HEK293 TRPC4beta/mu-opioid, Fluo4 calcium fluorescence; hits give high values; hit rate 0.49% among 310,000; B-score at 10 µM;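 active = B-score above 5 SD of library B-scores, and initial fluorescence ratio not above library mean plus 5 SD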;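 also: positive B-score marks a calcium rise read as TRPC4 activation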
#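 Material: HEK293 stable line with TRPC4beta plus mu-opioid receptor; technique: Fluo4 calcium-sensitive dye fluorescence, kinetic, 1 Hz baseline; timing: Fluo4 dye loading 45 min at room temperature, 110 s recording; controls: assay buffer as low control, maximal DAMGO as high control; read-out: integrated baseline-normalised fluorescence ratio, converted to per-well B score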
# TRPC6 inh: blocks the mouse TRPC6 cation channel | HEK293-TRPC6, membrane potential dye, ACh-evoked depolarization; hits give low values | Q61143 | AID 2553 | B-score at 10 µM | hit rate 1.1% among 310,000;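 active = B-score under library mean minus 3 SD, initial fluorescence not abnormally high, positive integrated signal ratio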;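 also: B-score derived from integrated fluorescence ratio over the kinetic read; more negative B-score means stronger inhibition of depolarization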
# The depositor's hits bear a star; i = inactive. Shown are actives, neighbours in structure and some others; about 2.3% of the full set was active somewhere.
SMILES,TRPC4 potent,TRPC6 activator,TRPC4 inh,TRPC4 agonist,TRPC6 inh
COC(=O)c1ccc(Nc2cc(C)nc3ccccc23)cc1,i,i,-6*,i,i
CC1=C(C(=O)OC2CCCCC2)C(c2ccc(F)cc2)NC(=O)N1 (stereo not given),i,i,i,i,i
CN(C)CCCn1c(=O)n(CCc2ccccc2)c(=O)c2c3c(sc21)CCCCC3,22*,i,i,i,i
CC[n+]1c(/C=C2/C=C(C)CC(C)C2)sc2ccccc21 (stereo not given),i,i,i,i,i
CC[C@@H](C(=O)[C@@H](C)[C@@H](O)[C@H](C)CCc1ccc(C)c(O)c1C(=O)O)[C@H]1O[C@](CC)([C@H]2CC[C@](O)(CC)[C@H](C)O2)C[C@@H]1C,i,i,i,160*,i
CC(=O)CC1(OC(C)=O)C(=O)N(C)c2ccccc21 (stereo not given),i,i,i,i,i
COC(=O)c1ccc(C(=S)NCC2(N(C)C)CCCCC2)cc1,i,i,i,101*,i
Clc1ccc(OCc2nn3c(C4CCCCC4)nnc3s2)cc1,13*,i,i,i,i
CCCCN(CC)CCCNC(=O)c1cc2c(=O)[nH]c3ccccc3c2s1,i,i,i,i,i
O=c1[nH]c(C2CCCN(S(=O)(=O)c3ccccc3)C2)nc2c1nnn2Cc1ccccc1Br (stereo not given),10*,i,i,i,i
O=C(c1ccc(S(=O)(=O)Nc2ccccc2)cc1)N1CCCC(C(F)(F)F)C1 (stereo not given),i,i,i,54*,i
CCN(Cc1ccccc1)c1ccc(/C=N/N=C(N)N)cc1,i,i,i,145*,i
Cc1ccc2c(C)c(C(=O)N3CCC(O)(c4ccccc4)CC3)oc2c1C,13*,i,i,i,i
Cc1ccc(NC2CCCN(C(=O)c3cccs3)C2)cc1C (stereo not given),i,i,i,i,i
CC(=O)c1ccc(N2CCN(CN3C(=O)CC4(CCCC4)C3=O)CC2)c(F)c1,i,i,i,i,i
NS(=O)(=O)c1ccc(CCNCc2cc(Cl)ccc2OCc2ccccc2)cc1,i,i,i,i,i
CSCc1c(C(=O)Nc2ccc3c(c2)OCO3)oc2ccccc12,i,i,i,i,i
O=C(Nc1cccc(Cl)c1)N1CCN(C/C=C/c2ccccc2)CC1,26*,i,i,i,i
NC(=O)CN1C(=O)NC2(CCCc3sccc32)C1=O (stereo not given),i,i,i,i,i
Cc1cc(=O)n2nc(N3CCCC(C(=O)NCCCN4CC(C)CC(C)C4)C3)sc2n1 (stereo not given),i,i,i,47*,i
CCOc1ccc(NC(=S)NCc2ccco2)cc1,i,i,i,i,i
COc1cc(CNC2CCCC2)c(Br)cc1OC1CCCC1,i,i,-7*,i,i
O=C(C1CC1)N1CCc2cc(Br)cc(S(=O)(=O)NCCCN3CCCC3)c21,i,i,i,60*,i
O=C(C1CCCN(Cc2ccccc2F)C1)N1CCc2ccccc2C1 (stereo not given),i,i,i,110*,i
CCOc1cc(CNC2CCCC2)cc(Cl)c1OCc1ccccc1,i,i,-6*,i,i
SMILES,TRPC4 potent,TRPC6 activator,TRPC4 inh,TRPC4 agonist,TRPC6 inh
O=C(O)c1ccn2c(C(=O)c3ccc(Cl)cc3)c(-c3ccccc3)cc2c1,i,i,-6*,i,i
N#Cc1c2c(c(NCc3ccco3)n3c1nc1ccccc13)CCC2,i,i,i,i,i
CN(C)c1ccc(NC(=O)CN2CCC(O)(c3ccccc3)CC2)cc1,i,i,i,i,i
CCCCN(C)CCCNC(=O)c1ccc2c(c1)NC(=O)C(N1CCOCC1)S2 (stereo not given),12*,i,i,i,i
CC(C)(C)c1ccc(OCC(=O)Nc2ccc3c4c(cccc24)C(=O)NC3=O)cc1,i,i,i,i,i
CCCOc1ccc(CCCN=C(N)N)cc1Cl,i,i,i,53*,i
CCc1ccc2oc(-c3ccc(OC)cc3)cc(=Nc3cccc(C(=O)O)c3)c2c1,i,i,i,i,i
COc1ccc(-n2nc(C(=O)NCC(=O)NCc3cccc(F)c3)c3ccccc3c2=O)cc1Cl,i,i,i,i,i
CC1CCCN(CCCN2C(=O)C3C(C(=O)Nc4ccc(Cl)cc4)C4C=CC3(O4)C2C(=O)NC2CCCCC2)C1 (stereo not given),i,i,-6*,i,i
C/C(=C\c1cccc(Cl)c1Cl)C(=O)c1c(C)cc(C)[nH]c1=O,19*,i,i,i,i
O=C(Nc1ccccc1)N1CCCC(c2nc(-c3cccs3)no2)C1 (stereo not given),i,i,i,47*,i
O=C(c1ccco1)N1CCN(C/C=C/c2ccccc2)CC1,i,i,-5*,i,i
CCOC(=O)c1c(-c2ccccc2)csc1NC(=O)/C(C#N)=C/c1ccc(OC)c(OC)c1,i,i,i,i,i
O=C1N[C@@H](Cc2ccccc2)C(=O)N2[C@H]1C[C@]1(Br)c3ccccc3N(S(=O)(=O)c3ccc(F)cc3)[C@H]21,i,i,i,i,i
CC(=O)c1cccc(NC(=O)N2CCCC2C(=O)NC2CCCCC2)c1 (stereo not given),i,i,i,i,i
O=C(c1cc(COc2ccc(F)cc2Cl)on1)N(CCO)Cc1cccs1,11*,i,i,i,i
O=C(NNC(=O)c1ccccc1OCc1ccccc1Cl)c1csc(N2CCOCC2)n1,i,i,i,i,i
Cc1c(C)n2c(SCC(=O)N3CCOCC3)nnc2[nH]c1=O,i,i,i,i,i
CCOc1ccc(Nc2nc(N)c3ccccc3n2)cc1,i,i,i,i,i
CCOc1ccccc1N(CC(=O)N1CCOCC1)S(=O)(=O)c1ccccc1,i,i,-6*,93*,i
CCc1ccc(NC(=O)c2cnccn2)cc1,i,i,i,i,i

# Assay outcomes from PubChem BioAssay.
